# Test results reported in ChEMBL document CHEMBL4706680, “Small-Molecule HSP27 Inhibitor Abolishes Androgen Receptors in Glioblastoma” (J Med Chem, 2021).
# Activity calls are given as the source filed them. The calls are words filed in the database; no cut-off is given here.
# Legend:
# T98G = assay: Downregulation of NKX3.1 mRNA expression in human T98G cells at 25 nM incubated for 12 hrs by qRT-PCR analysis; type: functional, cell-based
# Method in brief: (§1)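 T98G and U87 cells, 2 × 10^5 per well, adhered overnight and were treated at 25 nM for 12 h. RNA was extracted with RiboZol and DNase I-treated. AR, PSA and NKX3.1 were measured by real-time PCR, normalized to 18S by 2−ΔΔCt, three replicates per cDNA.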
# [1] = molecular target: Heat shock protein beta-1 (Homo sapiens) (UniProt P04792); assay: Inhibition of HSP27 in human T98G cells assessed as AR accumulation in nucleus at 100 nM incubated for 12 hrs in presence of DHT by immunofluorescence analysis; type: cell-based
# Method in brief: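 T98G cells on coverslips, 24 h after seeding, were treated 12 h with 100 nM, DHT 10 nM, or both. Cells were fixed in 4% paraformaldehyde, permeabilized with 0.1% Triton X-100 and blocked with 1% BSA. They were stained 1 h each with AR and HSP27 primary and fluorescent secondary antibodies, with DAPI for nuclei.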
# U-87 MG = assay: Antitumor activity against human U87 cells xenografted in nude mouse assessed as reduction in tumor size at 20 mg/kg, po administered thrice weekly for 14 days by vernier caliper method; type: functional, organism-based; conditions: U-87MG ATCC, time 14.0 day
# Method in brief: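 Male NCRNU nude mice, 5–6 weeks, 5 × 10^6 U87 cells in PBS injected subcutaneously into left and right flank (n = 4 mice, 8 tumors per group). Dosing began near 50 mm3: 20 mg/kg in PBS IP or oral, three times weekly for 14 days, vehicle DMSO. Calipers three times weekly, V = 2/3·d1·d2²; tumors weighed after CO2 euthanasia.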
# [2] = molecular target: Heat shock protein beta-1 (Homo sapiens) (UniProt P04792); assay: Inhibition of HSP27 in human U87 cells assessed as reduction in AR expression level at 50 to 100 nM in presence of MG132 by Western blot analysis; type: cell-based; conditions: dose 50-100 nM
# Method in brief: (§2)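 Cells were treated in six-well plates (with or without MG132 where stated), then lysed in RIPA with protease inhibitors. 50 μg protein was run on 10% SDS-PAGE and transferred to PVDF. Membranes were blocked in 5% milk/TBS-T, probed with AR or AR-V7 antibodies overnight at 4 °C, and detected by chemiluminescence. Densitometry was used; n = 3.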
# [3] = Dissociation constant, pKa of the compound; type: physicochemical
# [4] = Toxicity in CD1 mouse assessed as decrease in body weight at 80 mg/kg/day, ip administered thrice weekly and observed at day 5 to 7; type: organism-based; conditions: in vivo, 72 h, time 3 day
# Method in brief: (§3)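 Male CD-1 mice, four per group, given 80 mg/kg in PBS IP three times weekly; vehicle DMSO. Mice were euthanized when toxicity signs appeared, otherwise at day 10. Body weight was recorded at first and last dosing days. Non-fasted cardiac blood was taken after euthanasia for an automated hematology analyzer.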
# [5] = Toxicity in CD1 mouse assessed as decrease in body weight at 80 mg/kg/day, ip administered thrice weekly and measured at day 10; type: organism-based; conditions: in vivo, 72 h, time 3 day; method in brief: as §3
# [6] = molecular target: Heat shock protein beta-1 (Homo sapiens) (UniProt P04792); assay: Inhibition of HSP27 in human T98G cells assessed as reduction in AR-V7 expression by Western blot analysis; type: cell-based; conditions: dose 25-100 nM; method in brief: as §2
# [7] = Toxicity in CD1 mouse assessed as acute pain at 80 mg/kg/day, ip administered thrice weekly and measured at day 10; type: organism-based; conditions: in vivo, 72 h, time 3 day; method in brief: as §3
# Mus musculus = assay: In vivo inhibition of HSP27 in human U87 cells xenografted in NCR nude mouse assessed as reduction in AR expression level in tumors at 20 mg/kg, po administered thrice weekly for 14 days by Western blot analysis; type: functional, organism-based; conditions: time 14.0 day
# Method in brief: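 Tumors from U87 flank xenografts in male nude mice dosed at 20 mg/kg IP or orally three times weekly for 14 days. The two tumors of each mouse were pooled and homogenized in RIPA with protease inhibitors and PMSF. AR was then measured by western blot; n = 4.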
# [8] = molecular target: T1, Androgen receptor (Homo sapiens) (UniProt P10275); assay: Inhibition of AR transcriptional activity in human T98G cells assessed as reduction in AR mRNA expression at 25 nM incubated for 12 hrs by qRT-PCR analysis; type: cell-based; method in brief: as §1
# T1 sequence (whole entry): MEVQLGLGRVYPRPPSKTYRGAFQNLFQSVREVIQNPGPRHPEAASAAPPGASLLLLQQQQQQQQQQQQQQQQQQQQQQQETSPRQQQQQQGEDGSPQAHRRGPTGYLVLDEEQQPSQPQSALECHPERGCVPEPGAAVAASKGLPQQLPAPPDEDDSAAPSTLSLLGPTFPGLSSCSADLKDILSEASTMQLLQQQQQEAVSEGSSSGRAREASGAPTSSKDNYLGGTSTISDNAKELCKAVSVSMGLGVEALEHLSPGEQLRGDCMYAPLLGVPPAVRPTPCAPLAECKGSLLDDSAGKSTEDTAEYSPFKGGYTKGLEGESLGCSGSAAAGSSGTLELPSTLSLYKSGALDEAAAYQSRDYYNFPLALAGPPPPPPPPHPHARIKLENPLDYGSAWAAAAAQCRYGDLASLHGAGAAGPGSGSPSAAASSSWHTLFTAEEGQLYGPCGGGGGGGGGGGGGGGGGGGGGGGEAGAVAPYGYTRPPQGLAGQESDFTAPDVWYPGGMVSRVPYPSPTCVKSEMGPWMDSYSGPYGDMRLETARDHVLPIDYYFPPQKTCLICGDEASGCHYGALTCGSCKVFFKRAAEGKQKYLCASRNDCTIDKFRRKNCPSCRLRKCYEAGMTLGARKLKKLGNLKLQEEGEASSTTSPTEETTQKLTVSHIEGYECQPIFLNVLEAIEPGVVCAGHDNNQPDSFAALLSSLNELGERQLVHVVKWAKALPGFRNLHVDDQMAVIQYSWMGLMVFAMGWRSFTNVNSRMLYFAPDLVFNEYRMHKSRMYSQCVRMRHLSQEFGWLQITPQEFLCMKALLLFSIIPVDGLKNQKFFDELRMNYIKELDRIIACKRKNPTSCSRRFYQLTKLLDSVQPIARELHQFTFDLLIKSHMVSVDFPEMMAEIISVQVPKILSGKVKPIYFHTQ
# [9] = molecular target: Heat shock protein beta-1 (Homo sapiens) (UniProt P04792); assay: Inhibition of HSP27 in human U87 cells assessed as reduction in AR expression level at 50 to 100 nM by Western blot analysis; type: cell-based; conditions: dose 50-100 nM; method in brief: as §2
# [10] = Toxicity in NCR nude mouse xenografted with human U87 cells assessed as change in body weight at 20 mg/kg, ip administered thrice weekly for 14 days; type: organism-based; conditions: in vivo, 336 h, time 14 day
# Method in brief: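 Male NCRNU nude mice, 5–6 weeks old, were given 5 × 10^6 U87 cells in 100 μL sterile PBS, injected subcutaneously into the left and right flanks. Dosing was 20 mg/kg in PBS, three times weekly for 14 days, with a DMSO vehicle group. Body weight was recorded three times weekly. Results are mean ± SD, n = 4 mice per group.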
# [11] = molecular target: Heat shock protein beta-1 (Homo sapiens) (UniProt P04792); assay: Inhibition of HSP27 in human U87 cells assessed as downregulation of androgen receptor by Western blot analysis; type: cell-based; conditions: dose 25-100 nM; method in brief: as §2
# Sequence of Heat shock protein beta-1 (Homo sapiens) (P04792 whole entry): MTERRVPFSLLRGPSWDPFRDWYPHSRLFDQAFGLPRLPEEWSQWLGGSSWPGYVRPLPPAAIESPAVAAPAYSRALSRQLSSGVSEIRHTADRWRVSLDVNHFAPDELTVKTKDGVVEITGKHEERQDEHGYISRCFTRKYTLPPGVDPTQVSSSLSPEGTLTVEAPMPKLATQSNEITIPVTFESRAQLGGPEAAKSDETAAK
smiles,measurement,setting,value
COc1ccc(C(=O)Nc2ccc(NS(C)(=O)=O)c(OCc3cc(OC)ccc3OC)c2)cc1,inhibition,T98G,Active
same,inhibition,[1],inactive
same,Activity,U-87 MG,Active
same,inhibition,[2],inactive
same,pKa,[3],8.65
same,Activity,[4],Non-Toxic
same,Activity,[5],Non-Toxic
same,inhibition,[6],Dose-dependent effect
same,Activity,[7],Non-Toxic
same,inhibition,Mus musculus,Active
same,inhibition,[8],Active
same,inhibition,[9],Active
same,Activity,[10],Non-Toxic
same,inhibition,[11],Dose-dependent effect
